Screens deposited in PubChem BioAssay by several laboratories.
Hits are enriched below; roughly 3.9% of the tested compounds scored in any of these assays.
Gli-Sufu antag = antagonists of Gli-Sufu signaling; Sufu-KO-LIGHT fibroblasts, Gli luciferase reporter luminescence; inhibition, % at 5 µM; actives 0.74% (n = 340,000);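 active means inhibition above about 55%, limit read from the data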;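 further: 0% = DMSO-treated cells and 100% = wells with medium but no cells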
Jurkat NFkB inh = inhibitors of the PMA/ionomycin-induced NF-kB reporter in Jurkat cells; PMA/ionomycin-induced NF-kB luciferase reporter, luminescence; inhibition, % at 4 µM; actives 0.53% (n = 330,000); in the data active means inhibition above about 50%
UPR CHOP act = apoptotic UPR (CHOP) activation; CHO-CHOP luciferase reporter, luminescence; percent of tunicamycin response over DMSO baseline; AID 449763; activation, % at 10 µM; actives 0.34% (n = 330,000);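 active means at 10 µM dose, activation of 40% or more, normalized to positive control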;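 further: 100% = tunicamycin at 10 µg/mL and 0% = DMSO alone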
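Assay system: CHO-CHOP cells, stable luciferase reporter of PERK-eIF2a-CHOP signalling / Buffer or medium: F12 plus 10% serum / Compound dosing: one dose, 10 µM in 0.5% DMSO / Times: 6 h compound treatment, 37 °C / Technique: luciferase luminescence / Read-out: % reporter activation, DMSO baseline versus tunicamycin full activation / Benchmarks: tunicamycin and DMSO controls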
XBP1 UPR activ = adaptive UPR (XBP1) activation; CHO-XBP1 luciferase reporter, IRE1-XBP1 UPR activation, luminescence; percent of tunicamycin response, DMSO as zero; activation, % at 20 µM; actives 0.33% (n = 330,000); AID 463104;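 active means versus positive control, 20 µM dose yields 30% or more activation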;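 further: 100% = tunicamycin at 10 µg/mL and 0% = DMSO only wells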
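Material: IRE1-XBP1 luciferase reporter CHO line / Quantity: one thousand reporter cells per well / Buffer or medium: F12 with 10% serum / Compound: 20 µM single concentration, DMSO 1% / Times: 6 h treatment, 37 °C / Detection: Steady-Glo luciferase glow luminescence, 10 min after reagent addition / Benchmarks: tunicamycin high, DMSO low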
697 NFkB inh = lowers PMA/ionomycin-induced NF-kB signal in 697 B cells. AID 435022. inhibition, % at 4 µM. actives 0.33% (n = 330,000). 697 B-cell NF-kB luciferase reporter, 16 h; in the data active means inhibition above about 35%
CHOP inhibitor = CHOP inhibition in unfolded protein response; inhibition, % at 10 µM; CHO-K1 CHOP-promoter luciferase, tunicamycin-induced, 15-18 h; actives 3.8% (n = 220,000); AID 2732;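 active means compounds that reduced the stress-induced luciferase reporter signal by more than about 70% of percent inhibition, limit read from the data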;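 further: 0% = tunicamycin plus vehicle and 100% = wells without tunicamycin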
697 NFkB conf = inhibitors of the PMA/ionomycin-induced NF-kB reporter in 697 B cells, retest | actives 35% (n = 2,000) | AID 449746 | inhibition, % at 4 µM | shares compounds with 697 NFkB inh | 697 B-cell NF-kB luciferase, 16 h; in the data active means inhibition mostly above about 28%, no sharp cut-off; inactive means mostly below about 22%
Gli-Sufu confirm = confirmation of Gli-SUFU pathway antagonists; shares compounds with Gli-Sufu antag; Sufu-KO-LIGHT cells, Gli luciferase reporter, luminescence; inhibition, % at 5 µM; actives 40% (n = 2,500);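 active means mean inhibition at 5 µM reaching about 45%, limit read from the data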;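 further: plate controls were DMSO-treated cells for no effect and wells lacking cells for full effect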
Gli cytotox = cytotoxic in Gli-SUFU antagonist counter-screen | shares compounds with Gli-Sufu antag | Sufu-KO-LIGHT cells cytotoxicity, ATP luminescence | cytotoxicity, % at 5 µM | actives 32% (n = 2,500) | AID 651994;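 active means mean cytotoxicity at 5 µM above about 25%, limit read from the data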;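 further: cells exposed to compound overnight for roughly 16 to 18 hours; plate controls were DMSO wells with cells for no effect and medium without cells for full effect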
Wnt3a cs = Wnt3a reporter inhibition counter-screen | Wnt-LIGHT cells, Wnt3a-driven luciferase reporter, luminescence | actives 20% (n = 2,500) | inhibition, % at 6.25 µM | shares compounds with Gli-Sufu antag;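 active means mean inhibition above about 25%, limit read from the data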
* = called active by the depositor; i = inactive; . = not tested or not shown.

SMILES	Gli-Sufu antag	Jurkat NFkB inh	UPR CHOP act	XBP1 UPR activ	697 NFkB inh	CHOP inhibitor	697 NFkB conf	Gli-Sufu confirm	Gli cytotox	Wnt3a cs
Cc1cc(C)c(S(=O)(=O)NCc2ccncc2)c(C)c1	58*	46	1	-4	58*	40	41*	60*	28*	43*
Cc1ccc2c(c1)C(c1ccc(F)cc1)N(C(=O)c1ccccc1Br)CC(=O)N2 (stereo not drawn)	.	-16	1	-7	18	.	.	.	.	.
Cc1ccc(S(=O)(=O)N(Cc2c(F)cccc2Cl)C(=O)N2CCN(C)CC2)cc1	-4	12	0	-2	-4	.	.	.	.	.
O=C1NC(=Nc2ccc(O)cc2)S/C1=C/c1ccco1	0	12	0	11	-14	11	.	.	.	.
O=C(NCc1nnc(SCC(=O)N2CCN(c3ccccc3)CC2)o1)c1ccc(F)cc1	26	4	-2	-2	-28	.	.	.	.	.
O=C(CCCCCCC(=O)Nc1ccccc1)NO	84*	24	2	20	i	.	-336	88*	18	-234
N=c1c2c(n(Cc3cccc(Cl)c3)c3c1CCC3)CCCC2	81*	41	2	2	43*	27	38*	83*	35*	36*
O=C1N/C(=C\c2ccc(O)cc2)C(O)=C1C=NCc1ccccc1	71*	20	10	25	37*	39	17	47*	19	11
CN(C)c1cc[n+](Cc2c(Cl)cccc2Cl)cc1	73*	47	0	-1	45*	0	39*	67*	17	30*
CC1CN(CCOc2cccc(Oc3ccccc3)c2)CC(C)O1 (stereo not drawn)	52	-1	1	-5	-22	.	.	14	14	-9
COc1ccc(/C=C2/SC(=S)N(CCCC(=O)Nc3cccc(O)c3)C2=O)cc1	62*	8	-7	-7	63*	.	71*	58*	0	-21
O=C(Nc1cc(-c2ccccc2)[nH]n1)c1ccccc1F	-66	-142	11	4	-155	-12	.	.	.	.
O=[N+]([O-])c1ccc2[nH]nc(-c3ccccc3)c2c1	15	-24	0	0	-21	23	.	.	.	.
O=C(c1ccc2c(=O)n(-c3ccccc3)c(=S)[nH]c2c1)N1CCCCC1	60*	7	0	-1	38*	31	-28	55*	36*	7
Cc1ccc(-c2c[n+]3c(n2-c2ccccc2)SCC3)cc1	84*	34	-1	-1	39*	0	42*	83*	23	38*
COc1ccc(OCCNC(=O)c2ccc(C)cc2)cc1	-52	-30	0	-1	-6	.	.	.	.	.
COC(=O)c1cc(C(=O)c2ccc(Cl)cc2)n2c(=O)/c(=C\N(C)C)sc12	57*	8	2	0	41*	11	11	31	4	-84
CC(C)(C)OC(=O)CNC(=O)c1[nH]cnc1C(=O)Nc1ccc(CNC(=O)OC(C)(C)C)cc1	8	25	4	-2	13	48	.	.	.	.
O=S(=O)(c1ccc(Br)cc1)N1CCCc2ccccc21	30	-2	-1	-3	-24	.	.	.	.	.
N=c1ccn2c(n1)O[C@H]1[C@H](O)[C@@H](CO)O[C@H]12	60*	38	-1	-1	52*	.	45*	46*	13	41*
O=C(Nc1ccc(Cl)cc1)Nc1nnc(SCc2ccc(Cl)cc2)s1	3	-10	0	2	-40	9	.	.	.	.
N=c1c2c(n(Cc3ccc(Cl)cc3)c3c1CCC3)CCC2	80*	34	0	-3	105*	.	25	82*	25*	48*
CCOc1ccc(-c2nc(CSCC(=O)NC3CC3)c(C)o2)cc1	90*	0	-11	-14	99*	.	79*	93*	13	-2
COCCNC(=O)CSCc1nc(-c2ccc(SC)cc2)oc1C	55*	3	-5	1	84*	66	72*	66*	12	8
O=C(N/N=C/c1ccccn1)c1ccc(NC(=O)c2ccccc2Cl)cc1	-12	10	2	1	29	.	.	.	.	.
SMILES	Gli-Sufu antag	Jurkat NFkB inh	UPR CHOP act	XBP1 UPR activ	697 NFkB inh	CHOP inhibitor	697 NFkB conf	Gli-Sufu confirm	Gli cytotox	Wnt3a cs
O=C(O)CCC(NC(=O)c1ccccc1C(=O)O)C(=O)O (stereo not drawn)	.	.	.	.	.	0	.	.	.	.
CCOC(=O)c1sc(NC(=O)c2cc(-c3ccccc3C)nc3ccccc23)c(C#N)c1C	63*	6	5	-4	36*	72*	40*	82*	20	74*
Cc1cc(Nc2ccccc2Br)n2nc(C)nc2n1	54	5	0	9	-8	-16	.	12	4	8
Cc1ccc(S(=O)(=O)CC2CSc3nc4ccccc4n32)cc1 (stereo not drawn)	72*	35	6	-6	62*	55	75*	70*	18	47*
COCCC(C(=O)Oc1c(C(C)(C)C)cc(C)cc1C(C)(C)C)c1ccccc1 (stereo not drawn)	-6	-11	-2	-4	3	.	.	.	.	.
O=C1C(c2ccnc3ccccc23)=C(O)c2ccccc21	-6	1	-8	-12	-338	67	-298	.	.	.
COc1cc(C[C@@H]2C(=O)OC[C@H]2Cc2ccc(OC)c(OC)c2)ccc1O	66*	42	4	-3	85*	.	70*	57*	32*	32*
COc1ccc(N2CC(C(=O)N[C@@H](C)C(=O)NCCc3ccccc3)CC2=O)cc1 (stereo partly drawn)	-11	17	-2	-3	-18	.	.	.	.	.
COc1ccc(NS(=O)(=O)c2ccc(-c3coc(C)n3)cc2)cc1OC	73*	36	15	-6	41*	.	59*	73*	28*	51*
Cc1cc(C)c(CN2CCN(C(=O)Cn3cnc4c(NCc5ccccc5)ncnc43)CC2)c(C)c1	60*	.	7	3	74*	.	82*	67*	42*	39*
